Activity calls are given as the source filed them. The calls are words filed in the database; no cut-off is given here.
How the values were obtained:
[1] = system: HeLa; assay: Induction of cell cycle arrest in human HeLa cells assessed as accumulation at G1 phase at 1 uM after 48 hrs by propidium iodide staining based flow cytometric analysis (reference value: 40.7%); assay type: functional
[2] = system: HeLa; assay: Antiproliferative activity against human HeLa cells assessed as reduction in cell viability preincubated for 12 hrs followed by 4 Gy irradiation and measured after 60 hrs by MTT assay; assay type: functional, cell-based; settings: light or radiation study
In short: (§1)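 MTT viability assay in HeLa cancer cells, with the test agent alone (0 Gy) or combined with 4 Gy X-rays. IC50 values are in μM. Sensitivity enhancement ratio = IC50(0 Gy)/IC50(4 Gy).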

[3] = Toxicity in BALB/c mouse xenografted with human HeLa cells assessed as liver damage by measuring effect on ALT level at 4 mg/kg, iv administered every 3 days for 21 days in presence of 4 Gy X-ray irradiation; assay type: organism-based; settings: in vivo
In short: (§2)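 HeLa xenograft nude mice dosed at 4 mg/kg iv every 3 days over 21 days, alone or with X-rays; blood collected 24 h after last injection for serum biochemistry: ALT, AST (liver), BUN and uric acid (kidney).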

[4] = Drug uptake in human HeLa cells at 4 uM after 4 hrs by fluorescence based assay; assay type: ADME, cell-based
[5] = system: HeLa; assay: Ratio of IC50 for antiproliferative activity against human HeLa cells assessed as reduction in cell viability incubated for 12 hrs to IC50 for antiproliferative activity against human HeLa cells assessed as reduction in cell viability preincubated for 12 hrs followed by 4 Gy irradiation and measured after 60 hrs by MTT assay; assay type: functional; in short: as §1
[6] = Toxicity in BALB/c mouse xenografted with human HeLa cells assessed as spleen damage at 4 mg/kg, iv administered for every 3 days for 21 days and measured after 24 hrs post last dose by H and E staining based light microscopic analysis; assay type: organism-based; settings: in vivo
In short: (§3)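 HeLa-tumor-bearing nude mice dosed at 4 mg/kg iv every 3 days for 21 days, alone or with X-rays; euthanized 24 h after last injection; heart, liver, lungs, kidneys and spleen sectioned and stained with H&E.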

[7] = system: HeLa; assay: Induction of apoptosis in human HeLa cells assessed as caspase-9 activation at 1 uM using Ac-LEHD-AMC as substrate after 12 hrs by fluorescence based assay; assay type: functional, cell-based
In short: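 HeLa cells exposed to 1 μM compound with or without 4 Gy X-rays for 12 h; caspase 8, 9 and 3 activities measured; mean ± SD of three independent experiments.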

[8] = system: HeLa; assay: Induction of apoptosis in human HeLa cells assessed as caspase-8 activation at 1 uM using […] as substrate after 12 hrs by fluorescence based assay relative to control; assay type: functional
In short: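 Caspase-3 and caspase-8 activities were measured in HeLa cells after 12 h at 1 μM, without or with 4 Gy X-rays. Mean ± SD of three independent experiments.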

[9] = Safety index, ratio of IC50 for cytotoxicity against human Ect1/E6E7 cells assessed as reduction in cell viability in presence of 4 Gy irradiation by MTT assay to antiproliferative activity against human HeLa cells assessed as reduction in cell viability preincubated for 12 hrs followed by 4 Gy irradiation and measured after 60 hrs by MTT assay; assay type: toxicity, cell-based; settings: Ect1/E6E7 cells versus HeLa cells, read-out: Ratio IC50
In short: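 MTT viability assay on Ect1/E6E7 normal ectocervical cells and HeLa cells, with 0 or 4 Gy X-rays. SER = IC50(0 Gy)/IC50(4 Gy) in the same line; safe index SI4 = IC50 Ect1/E6E7 + 4 Gy divided by IC50 HeLa + 4 Gy.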

[10] = system: HeLa; assay: Antitumor activity against human HeLa cells xenografted in BALB/c mouse assessed as reduction in tumor growth at 4 mg/kg, iv administered for every 3 days for 21 days in presence of 4 Gy X-ray irradiation relative to control; assay type: functional; parameters: scale not given: the % may be the effect or the level left
In short: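 HeLa tumour-bearing nude mice were dosed at 4 mg/kg by tail-vein injection every 3 days over a 21-day period, with or without X-ray irradiation. Tumours were photographed and sectioned for H&E staining. Body weight was recorded over the 21 days.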

[11] = Toxicity in BALB/c mouse xenografted with human HeLa cells assessed as kidney damage by measuring effect on BUN level at 4 mg/kg, iv administered every 3 days for 21 days in presence of 4 Gy X-ray irradiation; assay type: organism-based; settings: in vivo; in short: as §2
[12] = Toxicity in BALB/c mouse xenografted with human HeLa cells assessed as heart damage at 4 mg/kg, iv administered for every 3 days for 21 days and measured after 24 hrs post last dose in presence of 4 Gy X-ray irradiation by H and E staining based light microscopic analysis; assay type: organism-based; settings: in vivo; in short: as §3
[13] = system: HeLa; assay: Induction of cell cycle arrest in human HeLa cells assessed as accumulation at S phase at 1 uM after 48 hrs in presence of 4 Gy X-ray radiation by propidium iodide staining based flow cytometric analysis (reference value: 31%); assay type: functional
[14] = system: HeLa; assay: Induction of ROS generation in human HeLa cells by DHE fluorescent dye based microplate reader analysis relative to control; assay type: functional
In short: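 Intracellular ROS in HeLa cells were measured with the dihydroethidium probe, whose superoxide-oxidised product fluoresces red. Cells were treated with or without 4 Gy X-rays, then incubated with DHE. Fluorescence was read on a microplate reader and expressed as % of untreated cells.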

[15] = system: HeLa; assay: Antitumor activity against human HeLa cells xenografted in BALB/c mouse at 4 mg/kg, iv administered for every 3 days for 21 days; assay type: functional, organism-based
In short: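 Nude mice bearing HeLa tumors; compound by tail-vein injection every 3 days over 21 days at 4 mg/kg, alone or combined with X-rays.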

[16] = Toxicity in BALB/c mouse xenografted with human HeLa cells assessed as body weight loss at 4 mg/kg, iv administered for every 3 days and measured after 21 days; assay type: organism-based; settings: in vivo, 504 h
In short: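 HeLa-tumor-bearing nude mice given compound at 4 mg/kg by tail-vein injection every 3 days, alone or with X-rays; body weight recorded across 21 days.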

[17] = Toxicity in BALB/c mouse xenografted with human HeLa cells assessed as liver damage by measuring effect on AST level at 4 mg/kg, iv administered every 3 days for 21 days; assay type: organism-based; settings: in vivo; in short: as §2
[18] = Cytotoxicity against human Ect1 cells assessed as reduction in cell viability by MTT assay; assay type: cell-based
In short: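 MTT viability assay in Ect1/E6E7 normal ectocervical epithelial cells, with the test agent alone (0 Gy) or combined with 4 Gy X-rays. IC50 values are in μM.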

[19] = system: HeLa; assay: Inhibition of cell migration in human HeLa cells assessed as reduction in spreading rate at 1 uM after 24 hrs in presence of 4 Gy X-ray irradiation by phase contrast microscopic analysis; assay type: functional, cell-based
In short: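 Wound-healing scratch assay on HeLa monolayers, compound with or without 4 Gy X-rays; wound closure recorded by phase-contrast microscopy at set times; migrated cells counted manually; mean ± SD of three independent experiments.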

[20] = system: HeLa; assay: Induction of ROS generation in human HeLa cells in presence of 4 Gy X-ray irradiation by DHE fluorescent dye based microplate reader analysis (reference value: 150%); assay type: functional
[21] = system: HeLa; assay: Induction of cell cycle arrest in human HeLa cells assessed as accumulation at S phase at 1 uM after 48 hrs by propidium iodide staining based flow cytometric analysis (reference value: 41.6%); assay type: functional
[22] = Toxicity in BALB/c mouse xenografted with human HeLa cells assessed as kidney damage by measuring effect on uric acid level at 4 mg/kg, iv administered every 3 days for 21 days in presence of 4 Gy X-ray irradiation; assay type: organism-based; settings: in vivo; in short: as §2

## Nc1nc(N)c2nc3c(nc2n1)-c1cccc2cccc-3c12
[1]
  Activity: 38.7%
[2]
  IC50: 0.64 µM
[3]
  Activity: Non-Toxic
[4]
  Drug uptake: Active
[5]
  Ratio IC50: 3.3
[6]
  Activity: Non-Toxic
[7]
  Activity: Active
[8]
  Activity: 110%
[9]
  selectivity ratio at 60 h: 4.8
[10]
  Activity: 32%
[11]
  Activity: Non-Toxic
[12]
  Activity: Non-Toxic
[13]
  Activity: 16.1%
[14]
  Activity: 132%
[15]
  Activity: Active
[16]
  Activity: Non-Toxic
[17]
  Activity: Non-Toxic
[18]
  IC50: 6.9 µM
[19]
  inhibition: Active
[20]
  Activity: 205%
[21]
  Activity: 29.2%
[22]
  Activity: Non-Toxic
